Source: PubChem BioAssay
STAT3 activator – increases IL-6 driven STAT3 reporter signal; U3A cells, IL-6 STAT3-luciferase reporter, luminescence; 100% = signal with IL-6 EC80 alone; activation (% of control), % at 5.6 µM; 190,000 compounds, 0.91% hits; AID 871;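 active means activation above the screen-wide mean of compound activation plus 3 SD, cut at about 130% in these data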;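 further: 0% = background luminescence of wells with medium and substrate only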
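Test system: STAT3-luciferase reporter U3A cells; Detection: reporter luminescence signal; Times: 1 h compound pre-exposure, 6 h IL-6 stimulation, 37 °C; Benchmarks: IL-6-only high control; Also added: IL-6 stimulus at 33 ng/mL final.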
thrombin 1536 – blocks human thrombin protease activity; 220,000 compounds, 0.26% hits; alpha-thrombin, Boc-VPR-AMC fluorogenic substrate cleavage; inhibition, % at 5 µM; P00734; AID 1046;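 active means inhibition at or above 40%; inactive means inhibition below 40%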;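 further: 0% = enzyme with no compound and 100% = wells without enzyme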
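Material: Human alpha-thrombin protein | Buffer or medium: pH 7.5 Tris-saline with Tween 20 | Reagent: Boc-VPR-AMC substrate, 15 µM final | Schedule: Reaction at ambient temperature | Detection: AMC fluorescence at 355 nm excitation and 460 nm emission | Evaluation: Percent inhibition scaled between no-compound controls and no-enzyme blanks | Controls: no-compound enzyme wells and no-enzyme blanks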
FXIIa inh – blocks human coagulation factor XIIa protease activity; 220,000 compounds, 0.3% hits; purified FXIIa, Boc-QGR-AMC fluorogenic substrate, 2 h; inhibition, % at 5 µM; in the data active means inhibition above about 40%;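 further: 0% = enzyme with no compound and 100% = blank without enzyme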
AHR act – activates the human aryl hydrocarbon receptor; AID 2796; P35869; 320,000 compounds, 2.5% hits; AHR-responsive luciferase reporter cells, luminescence; activation, % at 5 µM; in the data active means activation above about 47%;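 further: 0% = vehicle wells and 100% = reference agonist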
FXIa inh – blocks human coagulation factor XIa protease activity; purified FXIa, Boc-Glu-Ala-Arg-AMC fluorogenic substrate; inhibition, % at 5 µM; 220,000 compounds, 0.14% hits; AID 798;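 active means inhibition of at least 40%; inactive means inhibition below 40%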;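 further: fluorescence of freed AMC excited at 355 nm; 0% = enzyme without compound and 100% = no enzyme blank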
hK5 inh – blocks human kallikrein 5 protease activity; recombinant hK5, fluorogenic AMC substrate cleavage; 210,000 compounds, 0.59% hits; inhibition, % at 5 µM;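 active means inhibition of 40% or more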;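 further: 0% = enzyme controls without compound and 100% = no-enzyme blanks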
Target sequence (Q9Y337 67-293 limits assumed): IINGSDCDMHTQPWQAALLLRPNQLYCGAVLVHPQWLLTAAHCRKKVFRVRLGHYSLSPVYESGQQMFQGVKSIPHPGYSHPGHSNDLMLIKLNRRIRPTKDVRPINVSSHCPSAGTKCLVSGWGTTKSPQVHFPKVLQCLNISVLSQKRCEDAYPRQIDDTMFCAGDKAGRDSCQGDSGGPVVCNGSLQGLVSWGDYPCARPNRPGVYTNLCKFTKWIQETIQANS
Numbers without * were called inactive. Rows were chosen to be rich in hits. Some 3.5% of all compounds tested hit in one or more screens of this group.

Cc1cc(/C=N/N2CCN(C)CC2)c(C)n1-c1ccc(Cl)cc1 was read as thrombin 1536 5.4, FXIIa inh 8.4, AHR act 7.9, FXIa inh 0.3 and hK5 inh -2.3.
For O=C(Nc1cc(C(F)(F)F)ccc1N1CCOCC1)C1CCCO1 (stereo unspecified) the results were AHR act -1.1.
Screening COc1ccc(Nc2nccc(OC)c2C#N)cc1 returned STAT3 activator 99.9, thrombin 1536 -6.4, FXIIa inh 4.8, AHR act 8.9, FXIa inh -3.1 and hK5 inh -8.3.
`Cc1csc2ncc(C(=O)Nc3ccccc3F)c(=O)n12` gave AHR act 59.9*.
`Clc1ccccc1Cn1nnc(-c2ccccc2)n1` gave STAT3 activator 108.7, thrombin 1536 3.3, FXIIa inh 4.5, AHR act 41.1, FXIa inh -1.6 and hK5 inh -4.3.
Screening NC(=S)Nc1nc2ccccc2s1 returned STAT3 activator 155.0*, thrombin 1536 1.8, FXIIa inh -0.1, AHR act 19.2, FXIa inh -2.8 and hK5 inh -9.4.
`COc1ccc2nc(Cl)cc(Cl)c2c1` gave thrombin 1536 -3.7, FXIIa inh 3.0, AHR act -4.9, FXIa inh -2.5 and hK5 inh -0.4.
`O=C(c1ccccc1)n1ccc2ccccc21` gave STAT3 activator 99.8, thrombin 1536 2.3, FXIIa inh 8.4, AHR act 62.2*, FXIa inh 1.8 and hK5 inh 0.0.
`Cc1nc2ccccn2c1C(=O)CSc1cccc(Cl)c1` gave STAT3 activator 88.3, thrombin 1536 -1.9, FXIIa inh 13.2, AHR act -0.9, FXIa inh 2.6 and hK5 inh 21.7.
Screening O=C(NC(=S)NCCC1=CCCCC1)c1ccccc1Br returned STAT3 activator 110.4, thrombin 1536 -5.8, FXIIa inh 11.1, AHR act 49.6*, FXIa inh 1.5 and hK5 inh 2.9.
For C=CCOc1ccc(/C=N/NC(=O)c2cc3c(OC)cc(OC)cc3[nH]2)cc1 the results were AHR act 67.8*.
Screening O=C(Nc1ccc(-c2n[nH]c(=S)o2)cc1)c1ccccc1 returned AHR act 0.4.
`COc1ccc(C)cc1NC(=O)C(OC(=O)c1cc(C)oc1C)c1ccccc1` (stereo unspecified) gave STAT3 activator 106.6, thrombin 1536 -8.6, FXIIa inh 10.6, AHR act 73.5*, FXIa inh 1.1 and hK5 inh -9.8.
For CCCCC(=O)Nc1ncc2c(n1)CC(C)(C)CC2=O the results were STAT3 activator 111.0, thrombin 1536 -0.1, FXIIa inh -5.2, AHR act 3.2, FXIa inh -6.6 and hK5 inh -2.5.
`COCc1c(C(=O)OCc2nc(N)nc(Nc3ccccc3C)n2)oc2ccccc12` gave STAT3 activator 98.3, thrombin 1536 -2.4, FXIIa inh 51.3*, AHR act 3.0, FXIa inh 32.4 and hK5 inh 4.5.
O=C(OCc1nc2ccccc2s1)c1cc2ccccc2oc1=O was read as STAT3 activator 134.4*, thrombin 1536 -1.8, FXIIa inh 11.5, AHR act 18.6, FXIa inh 9.2 and hK5 inh -11.2.
`Cc1oc2c(cc(NS(=O)(=O)c3ccc4c5c(cccc35)C(=O)N4)c3ccccc32)c1C(=O)OC(C)C` gave STAT3 activator 125.3, thrombin 1536 -3.0, FXIIa inh 15.8, AHR act 73.6*, FXIa inh 4.1 and hK5 inh -5.8.
Screening CCCCCNc1nc(NCCCO)c(C#N)c2c1CN(C)CC2 returned STAT3 activator 107.2, thrombin 1536 -7.7, FXIIa inh 6.2, AHR act 58.3*, FXIa inh -24.8 and hK5 inh 2.5.
Screening O=C1Nc2cc(C(F)(F)F)ccc2N2CCCCC12 (stereo unspecified) returned AHR act 73.8*.
O=C(NC(Cc1c[nH]c2ccccc12)c1nnc2n1CCCCC2)c1ccc(Cl)cc1 (stereo unspecified) was read as STAT3 activator 91.0, thrombin 1536 14.0, FXIIa inh 23.4, AHR act 4.3, FXIa inh -0.6 and hK5 inh 47.6*.
Screening Cc1c(C(=O)NC(C)c2ccc(-n3ccnc3)cc2)cccc1[N+](=O)[O-] (stereo unspecified) returned AHR act 60.5*.
Screening Cc1csc(NC(=O)c2ccc3ccccc3n2)n1 returned AHR act 73.7*.
O=C(NCc1ccccn1)c1cc(-c2ccccc2)nc2ccccc12 was read as STAT3 activator 96.9, thrombin 1536 -4.1, FXIIa inh 8.0, AHR act 17.7, FXIa inh 7.8 and hK5 inh -17.7.
O=C(c1cccc(S(=O)(=O)N2CCOCC2)c1)N(Cc1ccc(F)cc1)Cc1ccco1 was read as STAT3 activator 134.0*, thrombin 1536 -5.5, FXIIa inh 0.6, AHR act 8.5, FXIa inh -4.2 and hK5 inh -9.6.
O=C1c2ccccc2C(=O)N1OS(=O)(=O)c1ccccc1 was read as STAT3 activator 99.8, thrombin 1536 34.3, FXIIa inh 76.5*, AHR act 4.5, FXIa inh 42.7* and hK5 inh -23.1.
Screening COc1ccc(-c2nc(-c3cccnc3)no2)cc1 returned thrombin 1536 -6.5, FXIIa inh 6.5, AHR act -4.5, FXIa inh 0.1 and hK5 inh 0.3.
For Cn1cc(/C=C2\SC(=O)N(c3ccc(O)cc3)C2=O)c2ccccc21 the results were thrombin 1536 -7.4, FXIIa inh 3.1, AHR act -9.0, FXIa inh 0.0 and hK5 inh -1.0.
Screening O=C(Cn1nc(C(F)(F)F)c2c1CCCC2)Nc1ccc2c(c1)OCO2 returned STAT3 activator 98.6, thrombin 1536 -5.7, FXIIa inh -0.3, AHR act 49.9*, FXIa inh 1.0 and hK5 inh 17.2.
COc1ccc(-c2nc(CC(=O)Nc3cccc(S(=O)(=O)NC4=NCCC4)c3)cs2)cc1 was read as AHR act 1.6.
Cc1ccc(N=Cc2c(O)n(-c3ccc4c(c3)OCO4)c(=O)c3ccccc23)cc1 was read as STAT3 activator 69.0, thrombin 1536 1.3, FXIIa inh 43.4*, AHR act -14.8, FXIa inh -2.9 and hK5 inh 2.3.
Screening O=C1NC(=O)/C(=C\c2ccsc2)N1 returned STAT3 activator 93.5, thrombin 1536 -8.2, FXIIa inh 0.8, AHR act 1.5, FXIa inh -6.3 and hK5 inh -6.8.
`CC(=O)Nc1c(-c2ccccc2)c2cc(Br)ccc2[nH]c1=O` gave AHR act 5.4.
`COC(=O)C(NC(=O)c1ccco1)(Nc1nc(C)cs1)C(F)(F)F` (stereo unspecified) gave STAT3 activator 106.0, thrombin 1536 -5.8, FXIIa inh 54.4*, AHR act -2.5, FXIa inh 35.4 and hK5 inh -11.4.
